From ChEMBL document CHEMBL4513216, “Probing the Open Global Health Chemical Diversity Library for Multistage-Active Starting Points for Next-Generation Antimalarials” (ACS Infect Dis, 2020)

Assay: Toxicity liver stage against HepG2, at 10uM
Format: cell-based
Set-up: test concentration 10 uM, cell line HepG2-A16-CD81EGFP
Settings: human, HepG2-A16-CD81EGFP cells; read-out: INHIBITION
Method in brief: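 Uninfected HepG2-A16-CD81EGFP cells, 3 × 10^3 per well, 1536-well, plated on prespotted compound at 10 μM final, parasite-free screening media added to match infected plates; puromycin 10 μM positive, DMSO 0.5% negative; run in parallel with 48 h PbLuc assay at 37 °C, 5% CO2; viability by CellTiter-Glo luminescence, normalized to controls.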

| Compound | cytotoxicity at 10 µM |
| --- | --- |
| COCCN1CCO[C@@H]2CN(Cc3sccc3C)C[C@@H]2C1 | -1.34% |
| COc1ccc(NC(=O)CCSc2ccc3nncn3n2)c(OC)c1 | -15.3% |
| COc1c(CNCC(O)c2ccc(C)cc2)c(C(C)C)nn1C (stereo not given) | -10.6% |
| Cc1cccc(CN2CC3C[C@]3(NC(=O)c3ccoc3)C2)n1 (stereo not given in full) | -147% |
| Cc1cc(CNC(=O)NC(C)c2ccncc2)no1 (stereo not given) | -13.5% |
| CSCCC(Nc1nc(C)cc(C)n1)C(=O)NC1CC1 (stereo not given) | -15.3% |
| CC(C)c1noc(CN2CCN(CCO)CC2)n1 | -5.57% |
| Cc1noc(C2CCN(c3oc(C)nc3C#N)CC2)n1 | -6.32% |
| Cc1nc(-c2cccc(N3CCC(N4CCCC4)CC3)c2)cs1 | -17.2% |
| O=C(NCC1CC1)c1cc2c(s1)CCN2C(=O)c1cccnc1 | 8.07% |
| CO[C@H]1CN(C(=O)c2ccc(-c3cc[nH]n3)cc2)CC[C@H]1N | 5.29% |
| CCOCCS(=O)(=O)Cc1ccn(-c2cccc(F)c2)n1 | 4.48% |
| COc1cc2nc(C)sc2cc1NC(=O)CN(C)C(C)C | -3.93% |
| CN1CCC(N(CCc2ccccc2)Cc2noc(C3CC3)n2)CC1 | -3.49% |
| COCC(=O)N1CCC(c2nc3ccc(N4CCOCC4)cn3n2)CC1 | 12% |
| COc1cc(CN(C(=O)Nc2cccnc2OC)C2CC2)ccc1O | -2.14% |
| CCN1C(=O)CC(c2ccccc2)C12CCN(CC1CCOCC1)CC2 (stereo not given) | 3.06% |
| O=C(c1cc(F)cc(F)c1)N1CCC2(CC1)CC2 | 5.04% |
| O=C(CN1CCN(c2ncccn2)[C@@H]2CS(=O)(=O)C[C@@H]21)N1CCCCC1 | -6.82% |
| CCc1nccn1CC(=O)N1C[C@@H]2CC[C@H]1CN(S(=O)(=O)N(C)C)C2 | -6.38% |
| Cc1cc(C)n(C2CN(CC(=O)N(C)Cc3cnn(C)c3)C2)n1 | -5.85% |
| COc1ccsc1C(=O)N1CCCC(n2nc(C)cc2C)C1 (stereo not given) | -9.41% |
| COCCN(C)C[C@@H]1CCC[C@@H]2CN(c3cc(OC)ncn3)C[C@@H]21 | 1.75% |
| Cc1nn(C)c(C)c1C1CCCN1C(=O)c1cnccn1 (stereo not given) | -15.7% |
| COCCNS(=O)(=O)c1cccc2c1CN(C(=O)c1cc(C)on1)CC2 | 1.63% |
| Cc1noc(C)c1CN(C)CC(=O)Nc1ccnn1C(C)C1CC1 (stereo not given) | -2.82% |
| CCn1c(N)nc2cc(C(=O)N3CCN(c4nccs4)CC3)cnc21 | -17.2% |

| Compound | cytotoxicity at 10 µM |
| --- | --- |
| Cn1cc(C(=O)NCCCN2CCCCCC2=O)c(-c2cccnc2)n1 | -8.3% |
| CC(C)(C)n1ncc2c(=O)[nH]c(NC3CC=CC3)nc21 | 1.68% |
| COc1cccc2c1OCC(CNC(=O)Cc1csc(C(C)=O)c1)C2 (stereo not given) | -146% |
| CC1=N[C@@]2(CC[C@@H]3CN(S(=O)(=O)N(C)C)C[C@@H]32)C(=O)N1CC(C)C | 3.16% |
| CCOCC(=O)N1C[C@H]2CN(CC3CC3)C(=O)[C@H]2C1 | 3.94% |
| O=C(NCc1nncn1C1CC1)Nc1ccc(OC2CCC2)c(F)c1 | -3.2% |
| CCn1cc(CN2CCCN(C(=O)c3ccoc3)CC2)cn1 | -18.8% |
| CC1(C)CN(CC(F)(F)F)CCN1CC(=O)N1CCCCC1 | 13.2% |
| CC(C)(C)NC(=O)COc1ccc(CNCc2ccccn2)cc1 | -11.5% |
| COc1ccnc(N2CCC3(CC2)[C@H](O)C[C@@H]3OCCN(C)C)n1 | 1.03% |
| Cc1cc(-c2ccc(C(C)N3CCCCC3)cc2)cnc1N (stereo not given) | -3.44% |
| Cc1ccc(S(C)(=O)=O)cc1NCC(=O)NCCC1=CCCCC1 | 0.846% |
| CCc1cc(C(=O)N[C@@H]2CC[C@@H](N3CCOCC3)[C@@H]2O)no1 | 37.5% |
| CCc1nc(C(=O)N(CC)CC(=O)Nc2cc(Cl)ccc2C)c[nH]1 | 8.44% |
| CC(C)(C)n1ncc2c(=O)n(CC(=O)NCc3ccccc3)cnc21 | 42% |
| Cc1[nH]c(-c2ccccc2)nc1C(=O)N1CC[C@H](CO)[C@@H](O)C1 | 76.5% |
| Cc1cc(C)n(CC2CN(Cc3nc(C)c(C)o3)CCO2)n1 (stereo not given) | 4.17% |
| CCN(Cc1nc2c(cnn2C)c(=O)[nH]1)c1ccc(OC)c(OC)c1 | 2.31% |
| COc1ccccc1C1(CNCc2ccc(C#N)cc2)CCOCC1 | 7.62% |
| CCCn1c(N2CCCCC2)nc2c(C)nn(C)c2c1=O | 11.8% |
| Cc1cccc(C(=O)Nc2c(C(N)=O)n[nH]c2C)c1C | -1.49% |
| Cc1noc(C)c1-c1cccc(C2CCN(CC(=O)N(C)C)CC2)n1 | 6.33% |
| Cc1occc1C(=O)N1C[C@@H]2[C@@H](C1)OCC(=O)N2Cc1cccnc1 | 0.661% |
| Cc1nc(C)n(CC2CN(c3ncccc3C#N)CCO2)n1 (stereo not given) | -10.1% |
| Cc1nnc2n1CCN(Cc1csc(-c3ccc(F)cc3)n1)C2 | -6.78% |
| COc1cccc2c1ccn2CC(=O)N1CCCC(C(=O)O)C1 (stereo not given) | 6.28% |
| N#Cc1ccc(NCCC2CCN(CC(F)(F)F)CC2)nc1 | 5.92% |

| Compound | cytotoxicity at 10 µM |
| --- | --- |
| Cc1ccc(C)c(S(=O)(=O)NCCOc2ccc3nnc(C)n3n2)c1 | -11.3% |
| CC(CO)NC(=O)Nc1ccc(S(C)(=O)=O)nc1 (stereo not given) | -10.2% |
| CCn1nccc1CN(C)C(=O)Cn1nc(C)c(C)c1C | 0.66% |
| Cc1n[nH]c(C2CN(C(=O)c3ccco3)CCO2)n1 (stereo not given) | -14.5% |
| Cc1nn(C)c2nc(NCCN3CCCC(C(N)=O)C3)sc12 (stereo not given) | 0.739% |
| Cc1ccc(CN2C[C@@H]3CCN(Cc4ccncc4)C(=O)[C@H]3C2)s1 | 4.53% |
| CNc1nc(C2CCCN(C(=O)C(C)C)C2)nc2c1CN(C)CC2 (stereo not given) | -16.3% |
| CC(C)c1nccn1CC(=O)Nc1ccnn1C(C)C(C)C (stereo not given) | 1.11% |
| Cc1ccc2c(c1)C(=O)NCC1(CCN(C(=O)c3cc(C)no3)CC1)O2 | -20.8% |
| O=C(NC1CCCN(c2ccccc2F)C1)c1ccon1 (stereo not given) | -6.43% |
| O=S1(=O)CCC(n2cc(CNCC3(c4ccccc4)CC3)cn2)C1 (stereo not given) | 16.5% |
| CN(C(=O)CN1CCCC1Cc1ccccc1)c1ccccc1 (stereo not given) | 17.8% |
| Cc1ccc(CC(=O)N2CCOC(c3ncc(CN(C)C)[nH]3)C2)s1 (stereo not given) | -3.47% |
| CCc1cc(O)nc(C2CCCN2C(=O)c2cccnc2)n1 (stereo not given) | -1.54% |
| CCc1nccn1-c1nccnc1C1CCN(C(=O)COC)CC1 | -19.7% |
| CC(C)C(NC(=O)c1ccc(=O)[nH]c1)c1nnc2n1CCNCC2 (stereo not given) | -1.86% |
| COc1cc(OC)c2c(=O)oc(CC(O)CC(C)=O)cc2c1 (stereo not given) | 5.73% |
| CNCC1CCC(c2cc(CN(C)S(=O)(=O)N(C)C)n(C)n2)CC1 (stereo not given) | -1.33% |
| CCn1ncc2c1CCCC2NCc1ccc(OC)cc1OC (stereo not given) | -2.06% |
| O=C(c1ccccc1)C1CCN(C(=O)CC2COCCN2)CC1 (stereo not given) | -163% |
| Cn1cc(CN2CCC(Cn3cc(-c4ccccc4)nn3)CC2)cn1 | 9.47% |
| COc1cc(Cl)c(C)cc1NC(=O)CNc1ccn(CC(N)=O)n1 | 9.8% |
| Cc1nn(C)c(C)c1C1COCCN1C(=O)CC(C)(C)C (stereo not given) | -5.07% |
| COc1ccc(F)cc1C(=O)N1C[C@H]2CC(OC)C[C@H]2C1 (stereo not given in full) | -2.19% |
| CC(C)c1nsc(NC2CCOC3(CCCC3)C2)n1 (stereo not given) | 8.83% |
| COc1c(C2CCCN2C(=O)c2ccc(Cl)o2)c(C)nn1C (stereo not given) | -10.4% |
